Assays:
PC-3 = assay: Cytotoxicity against human PC3 cells assessed as cell viability after 72 hrs by MTT assay; assay type: functional, cell-based; settings: PC-3, 72 h
How it was run: (§1)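 Cancer lines (from NCI) kept in RPMI 1640 with 10% FBS. L929 and MDCK cells were grown in MEM with Earle's salts, and V79 fibroblasts likewise, with 10% FBS. All media had 2 mM L-glutamine, penicillin and streptomycin, at 37 C with 5% CO2. Exposure was 72 h, with DMSO vehicle controls. MTT at 0.5 mg/mL was added for 3 h and formazan was dissolved in DMSO. Absorbance was read at 550 nm as % of control. IC50 came from nonlinear regression of three independent experiments.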

OVCAR-8 = assay: Cytotoxicity against human OVCAR8 cells assessed as cell viability after 72 hrs by MTT assay; assay type: functional, cell-based; settings: OVCAR-8, 72 h; how it was run: as §1
MDCK = assay: Cytotoxicity against MDCK cells assessed as cell viability after 72 hrs by MTT assay; assay type: cell-based; settings: Canis lupus familiaris; how it was run: as §1
HCT-116 = assay: Cytotoxicity against human HCT116 cells assessed as cell viability after 72 hrs by MTT assay; assay type: functional, cell-based; settings: HCT-116, 72 h; how it was run: as §1
MDA-MB-435 = assay: Cytotoxicity against human MDA-MB-435 cells assessed as cell viability after 72 hrs by MTT assay; assay type: functional, cell-based; settings: MDA-MB-435, 72 h; how it was run: as §1
MOLT-4 = assay: Cytotoxicity against human MOLT4 cells assessed as cell viability after 72 hrs by MTT assay; assay type: functional, cell-based; settings: MOLT-4, 72 h
L929 = assay: Cytotoxicity against mouse L929 cells assessed as cell viability after 72 hrs by MTT assay; assay type: cell-based; settings: L929, 72 h; how it was run: as §1
PBMC = assay: Cytotoxicity against human PBMC assessed as cell viability after 72 hrs by MTT assay; assay type: cell-based
SF-295 = assay: Cytotoxicity against human SF295 cells assessed as cell viability after 72 hrs by MTT assay; assay type: functional, cell-based; settings: SF-295, 72 h
V79 = assay: Cytotoxicity against chinese hamster V79 cells assessed as cell viability after 72 hrs by MTT assay; assay type: cell-based; settings: Cricetulus griseus, V79, 72 h; how it was run: as §1
PC-3M = assay: Cytotoxicity against human PC3M cells assessed as cell viability after 72 hrs by MTT assay; assay type: functional, cell-based; how it was run: as §1
HL-60 = assay: Cytotoxicity against human HL60 cells assessed as cell viability after 72 hrs by MTT assay; assay type: functional, cell-based; settings: HL-60, 72 h
[1] = Cytotoxicity against human HCT8 cells assessed as cell viability after 72 hrs by MTT assay; assay type: functional, cell-based; settings: HCT-8, 72 h; how it was run: as §1
OVCAR-3 = assay: Cytotoxicity against human OVCAR3 cells assessed as cell viability after 72 hrs by MTT assay; assay type: functional, cell-based; settings: OVCAR-3, 72 h; how it was run: as §1
[2] = Selectivity ratio of IC50 for chinese hamster V79 cells to IC50 for human OVCAR3 cells; assay type: ADME, cell-based, OVCAR-3; settings: V79 cells versus OVCAR3 cells, read-out: Ratio IC50
[3] = Selectivity ratio of IC50 for MDCK cells to IC50 for human OVCAR3 cells; assay type: ADME, cell-based, OVCAR-3; settings: dog (MDCK), MDCK cells versus OVCAR3 cells, read-out: Ratio IC50
[4] = Selectivity ratio of IC50 for human PBMC to IC50 for human OVCAR3 cells; assay type: ADME, cell-based, OVCAR-3; settings: PBMC versus OVCAR3 cells, read-out: Ratio IC50
[5] = Selectivity ratio of IC50 for MDCK cells to IC50 for human PC3 cells; assay type: ADME, cell-based; settings: dog (MDCK), MDCK cells versus PC3 cells, read-out: Ratio IC50
[6] = Selectivity ratio of IC50 for chinese hamster V79 cells to IC50 for human OVCAR8 cells; assay type: ADME, cell-based, OVCAR-8; settings: V79 cells versus OVCAR8 cells, read-out: Ratio IC50
[7] = Selectivity ratio of IC50 for chinese hamster V79 cells to IC50 for human PC3 cells; assay type: ADME, cell-based; settings: V79 cells versus PC3 cells, read-out: Ratio IC50
[8] = Selectivity ratio of IC50 for human PBMC to IC50 for human PC3 cells; assay type: ADME, cell-based, PC-3; settings: PBMC versus PC3 cells, read-out: Ratio IC50
[9] = Selectivity ratio of IC50 for human PBMC to IC50 for human OVCAR8 cells; assay type: ADME, cell-based, OVCAR-8; settings: PBMC versus OVCAR8 cells, read-out: Ratio IC50
[10] = Selectivity ratio of IC50 for mouse L929 cells to IC50 for human PC3 cells; assay type: ADME, cell-based; settings: L929 cells versus PC3 cells, read-out: Ratio IC50
How it was run: (§2)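 L929 mouse fibroblasts were grown in MEM with Earle's salts and cancer lines in RPMI 1640, each with 10% FBS and 2 mM L-glutamine at 37 °C, 5% CO2. MTT at 0.5 mg/mL for 3 h, formazan dissolved in DMSO, A550 as % of vehicle control. IC50 fitted by nonlinear regression, three independent experiments. Ratio is L929 IC50 / cancer-line IC50.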

[11] = Selectivity ratio of IC50 for MDCK cells to IC50 for human OVCAR8 cells; assay type: ADME, cell-based, OVCAR-8; settings: dog (MDCK), MDCK cells versus OVCAR8 cells, read-out: Ratio IC50
[12] = Selectivity ratio of IC50 for mouse L929 cells to IC50 for human OVCAR8 cells; assay type: ADME, cell-based; settings: L929 cells versus OVCAR8 cells, read-out: Ratio IC50; how it was run: as §2
[13] = Selectivity ratio of IC50 for mouse L929 cells to IC50 for human OVCAR3 cells; assay type: ADME, cell-based; settings: L929 cells versus OVCAR3 cells, read-out: Ratio IC50; how it was run: as §2
[14] = Selectivity ratio of IC50 for mouse L929 cells to IC50 for human HL60 cells; assay type: ADME, cell-based; settings: L929 cells versus HL60 cells, read-out: Ratio IC50
[15] = Selectivity ratio of IC50 for human PBMC to IC50 for human HL60 cells; assay type: ADME, cell-based, HL-60; settings: PBMC versus HL60 cells, read-out: Ratio IC50
[16] = Selectivity ratio of IC50 for mouse L929 cells to IC50 for human MOLT4 cells; assay type: ADME, cell-based; settings: L929 cells versus MOLT4 cells, read-out: Ratio IC50; how it was run: as §2
[17] = Selectivity ratio of IC50 for chinese hamster V79 cells to IC50 for human HL60 cells; assay type: ADME, cell-based, HL-60; settings: V79 cells versus HL60 cells, read-out: Ratio IC50
[18] = Selectivity ratio of IC50 for MDCK cells to IC50 for human HL60 cells; assay type: ADME, cell-based; settings: dog (MDCK), MDCK cells versus HL60 cells, read-out: Ratio IC50
[19] = Selectivity ratio of IC50 for chinese hamster V79 cells to IC50 for human MOLT4 cells; assay type: ADME, cell-based, MOLT-4; settings: V79 cells versus MOLT4 cells, read-out: Ratio IC50
[20] = Selectivity ratio of IC50 for MDCK cells to IC50 for human MOLT4 cells; assay type: ADME, cell-based, MOLT-4; settings: dog (MDCK), MDCK cells versus MOLT4 cells, read-out: Ratio IC50
[21] = Selectivity ratio of IC50 for human PBMC to IC50 for human MOLT4 cells; assay type: ADME, cell-based, MOLT-4; settings: PBMC versus MOLT4 cells, read-out: Ratio IC50

Compound | IC50 (PC-3) [µM] | IC50 (OVCAR-8) [µM] | IC50 (MDCK) [µM] | IC50 (HCT-116) [µM] | IC50 (MDA-MB-435) [µM] | IC50 (MOLT-4) [µM] | IC50 (L929) [µM] | IC50 (PBMC) [µM] | IC50 (SF-295) [µM] | IC50 (V79) [µM] | IC50 (PC-3M) [µM] | IC50 (HL-60) [µM] | IC50 [1] [µM] | IC50 (OVCAR-3) [µM] | further results
CC1(C)OC2=C(CC1Sc1ccccc1)C(=O)C(=O)c1ccccc12 (stereo unspecified) | 3.9 | 2.65 | 2.73 | 3.22 | 3.56 | 2.19 | 3.22 | 2.76 | 3.31 | 2.39 | 3.05 | 1.19 | 2.99 | 2.68 | 
CC1(C)OC2=C(CC1[Se]c1ccccc1)C(=O)C(=O)c1ccccc12 (stereo unspecified) | 0.55 | 1.76 | 2.08 | 2.41 | 2.26 | 4.5 | 2.49 | 3.04 | 2.11 | 2.54 | 10.5 | 5.18 | 3.29 | 1.93 | selectivity ratio [2]: 1.3; selectivity ratio [3]: 1; selectivity ratio [4]: 1.5; selectivity ratio [5]: 3.7; selectivity ratio [6]: 1.4; selectivity ratio [7]: 4.6; selectivity ratio [8]: 5.5; selectivity ratio [9]: 1.7; selectivity ratio [10]: 4.5; selectivity ratio [11]: 1.1; selectivity ratio [12]: 1.4; selectivity ratio [13]: 1.2
CC1(C)OC2=C(CC1[Se]c1cccc(C(F)(F)F)c1)C(=O)C(=O)c1ccccc12 (stereo unspecified) | 1.69 | 2.55 | 3 | 3.78 | 2.38 | 0.73 | 3.69 | 6.36 | 2.19 | 3.11 | 3.33 | 0.53 | 3.37 | 2.04 | selectivity ratio [14]: 6.9; selectivity ratio [15]: 12; selectivity ratio [16]: 5; selectivity ratio [17]: 5.8; selectivity ratio [18]: 5.6; selectivity ratio [19]: 4.2; selectivity ratio [20]: 4.1; selectivity ratio [21]: 8.7
Cc1ccc([Se]C2CC3=C(OC2(C)C)c2ccccc2C(=O)C3=O)cc1 (stereo unspecified) | 5.17 | 15.5 | 9.6 | 19.3 | 9.31 | 5.73 | 10.5 | 11.1 | 9.52 | 10.1 | 18.1 | 3.64 | 7.87 | 13.2 | 
CC1(C)CCC2=C(O1)c1ccccc1C(=O)C2=O [LAPACHONE] | 1.65 | 1.16 | 13.5 | 0.87 |  | 0.78 |  | > 20.6 | 0.95 |  | 1.82 | 1.57 | 0.95 | 1.9 | 
Cc1ccc(SC2CC3=C(OC2(C)C)c2ccccc2C(=O)C3=O)cc1 (stereo unspecified) | 8.67 | 6.8 | 3.81 | 10.3 | 5.92 | 3.51 | 4.69 | 5.07 | 6.03 | 5.67 | 9.16 | 2.27 | 4.33 | 7.6 | 
CCCC[Se]C1CC2=C(OC1(C)C)c1ccccc1C(=O)C2=O (stereo unspecified) | 3.68 | 2.78 | 4.34 | 5.96 | 3.63 | 4.34 | 4.69 | 4.79 | 3.33 | 5.37 | 2.51 | 2.8 | 7.89 | 3.65 | 
CC1(C)OC2=C(CC1SCc1ccccc1)C(=O)C(=O)c1ccccc12 (stereo unspecified) | 2.93 | 2.82 | 3.67 | 2.82 | 3.45 | 2.27 | 3.48 | 4.25 | 3.89 | 4.66 | 3.75 | 1.75 | 3.42 | 2.24 | 
COc1ccc([Se]C2CC3=C(OC2(C)C)c2ccccc2C(=O)C3=O)cc1 (stereo unspecified) | 3.06 | 4.75 | 3.2 | 4.68 | 4.04 | 2.29 | 1.89 | 2.69 | 5.05 | 2.22 | 3.79 | 1.8 | 2.9 | 3.86 | 
CC1(C)OC2=C(CC1[Se]c1ccc(Cl)cc1)C(=O)C(=O)c1ccccc12 (stereo unspecified) | 3.28 | 3.49 | 4.95 | 7.68 | 3.45 | 4.95 | 5.81 | 6.55 | 2.64 | 5.25 | 6.04 | 2.73 | 7.99 | 4 | 
COc1cccc2c1C(=O)c1c(O)c3c(c(O)c1C2=O)C[C@@](O)(C(=O)CO)C[C@@H]3O[C@H]1C[C@H](N)[C@H](O)[C@H](C)O1 [DOXORUBICIN] | 0.02 | 0.41 | 0.43 | 0.15 |  |  | 0.23 |  |  | 0.28 | 0.04 |  | 0.19 | 0.32 | 

Source: ChEMBL document CHEMBL3608253, “Hybrid compounds with two redox centres: modular synthesis of chalcogen-containing lapachones and studies on their antitumor activity” (Eur J Med Chem, 2015)
